Measurements from ChEMBL document CHEMBL1145126, “Novel derivatives of benzo[b]thieno[2,3-c]quinolones: synthesis, photochemical synthesis, and antitumor evaluation” (J Med Chem, 2003).

Key:
Caco-2 = assay: In vitro inhibitory effect on growth of human CaCo-2 tumor cell line; assay type: functional, cell-based
HBL [1] = assay: In vitro inhibitory effect on growth of human HBL tumor cell line; assay type: functional, cell-based
HeLa = assay: In vitro inhibitory effect on growth of human HeLa tumor cell line; assay type: functional, cell-based
HEp-2 = assay: In vitro inhibitory effect on growth of human Hep-2 tumor cell line; assay type: functional, cell-based
MCF7 = assay: In vitro inhibitory effect on growth of human MCF-7 tumor cell line; assay type: functional, cell-based
WI-38 = assay: In vitro inhibitory effect on growth of human normal WI-38 cell line; assay type: functional, cell-based
MIA PaCa-2 = assay: In vitro inhibitory effect on growth of human MIAPaCa-2 tumor cell line; assay type: functional, cell-based
ME67.1 = assay: In vitro inhibitory effect on growth of human ME 67.1 tumor cell line; assay type: functional, cell-based
ME67.3 = assay: In vitro inhibitory effect on growth of human ME 67.3 tumor cell line; assay type: functional, cell-based
Melanoma cell [2] = assay: Percentage of apoptotic cells after treatment of Melanoma cells with 5*10e-6 M compound for 5 hr; assay type: functional, Homo sapiens
Outline: (§1)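 HBL melanoma cells seeded at 2 × 10^5 cells/mL, exposed after 48 h to compound for 5 h, then washed in PBS and stained with Annexin-V-FLUOS for 15 min at ambient temperature. Scored by fluorescence microscopy as apoptotic (green) cells over total cells.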

HBL [3] = assay: Effect on adhesion of Melanoma cell line (HBL) at 10*10e-5 M at 1 hr incubation time; assay type: functional, Homo sapiens
Outline: (§2)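 HBL melanoma cells exposed to compound at the stated concentration and time; cells still attached to the plastic substratum quantified by MTT test. Result given as ratio (%) of treated to control cells; one of three parallel experiments reported.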

HBL [4] = assay: Effect on adhesion of Melanoma cell line (HBL) at 10*10e-5 M at 24 hr incubation time; assay type: functional, Homo sapiens; outline: as §2
HBL [5] = assay: Effect on adhesion of Melanoma cell line (HBL) at 10*10e-5 M at 2 hr incubation time; assay type: functional, Homo sapiens; outline: as §2
HBL [6] = assay: Effect on adhesion of Melanoma cell line (HBL) at 10*10e-5 M at 3h incubation time; assay type: functional, Homo sapiens; outline: as §2
HBL [7] = assay: Effect on adhesion of Melanoma cell line (HBL) at 5*10e-6 M at 1 hr incubation time; assay type: functional, Homo sapiens; outline: as §2
HBL [8] = assay: Effect on adhesion of Melanoma cell line (HBL) at 5*10e-6 M at 24 hr incubation time; assay type: functional, Homo sapiens; outline: as §2
HBL [9] = assay: Effect on adhesion of Melanoma cell line (HBL) at 5*10e-6 M at 3h incubation time; assay type: functional, Homo sapiens; outline: as §2
Melanoma cell [10] = assay: Percentage of apoptotic cells after treatment of Melanoma cells with 1*10e-5 M compound for 5 hr; assay type: functional, Homo sapiens; outline: as §1
Melanoma cell [11] = assay: Percentage of apoptotic cells after treatment of Melanoma cells with 1*10e-6 M compound for 5 hr; assay type: functional, Homo sapiens; outline: as §1
HBL [12] = assay: Effect on adhesion of Melanoma cell line (HBL) at 5*10e-6 M at 2 hr incubation time; assay type: functional, Homo sapiens; outline: as §2

Compound	IC50 (Caco-2) [nM]	IC50 (HeLa) [nM]	IC50 (MCF7) [µM]	IC50 (MIA PaCa-2) [nM]	IC50 (HBL [1]) [nM]	IC50 (HEp-2) [µM]	IC50 (WI-38) [nM]	IC50 (ME67.1) [nM]	IC50 (ME67.3) [nM]	Apoptotic cell (Melanoma cell [2]) [%]	Ratio (HBL [3]) [%]	Ratio (HBL [4]) [%]	Ratio (HBL [5]) [%]	Ratio (HBL [6]) [%]	Ratio (HBL [7]) [%]	Ratio (HBL [8]) [%]	Ratio (HBL [9]) [%]	Apoptotic cell (Melanoma cell [10]) [%]	Apoptotic cell (Melanoma cell [11]) [%]	Ratio (HBL [12]) [%]
Cc1ccc2c(c1)sc1c(=O)n(CCCN(C)C)c3ccccc3c12	1700	1000	4.5	1100	1100	3.63	2450	–	–	–	–	–	–	–	–	–	–	–	–	–
COC(=O)c1ccc2c(c1)sc1c(=O)n(CCCN(C)C)c3ccccc3c12	470	1300	0.59	1000	350	0.65	1600	–	–	–	–	–	–	–	–	–	–	–	–	–
COc1ccc2c(c1)sc1c(=O)n(CCCN(C)C)c3ccccc3c12	470	850	2.2	510	1580	2.96	2300	–	–	–	–	–	–	–	–	–	–	–	–	–
CN(C)CCCn1c(=O)c2sc3cc([N+](=O)[O-])ccc3c2c2ccccc21	790	1000	5.8	1250	1200	3.54	2400	–	–	–	–	–	–	–	–	–	–	–	–	–
CN(C)CCCn1c(=O)c2sc3ccccc3c2c2ccccc21	620	2500	4.27	1400	580	3.63	4500	–	–	–	–	–	–	–	–	–	–	–	–	–
CN(C)CCCn1c(=O)c2sc3cc(F)ccc3c2c2ccccc21	980	650	4.6	2500	3980	3.16	2900	–	–	–	–	–	–	–	–	–	–	–	–	–

The remaining compounds from weak to strong by IC50 (Caco-2), led by results:

IC50 (Caco-2) [nM]	IC50 (HeLa) [nM]	IC50 (MCF7) [µM]	IC50 (MIA PaCa-2) [nM]	Compound	IC50 (HBL [1]) [nM]	IC50 (HEp-2) [µM]	IC50 (WI-38) [nM]	IC50 (ME67.1) [nM]	IC50 (ME67.3) [nM]	Apoptotic cell (Melanoma cell [2]) [%]	Ratio (HBL [3]) [%]	Ratio (HBL [4]) [%]	Ratio (HBL [5]) [%]	Ratio (HBL [6]) [%]	Ratio (HBL [7]) [%]	Ratio (HBL [8]) [%]	Ratio (HBL [9]) [%]	Apoptotic cell (Melanoma cell [10]) [%]	Apoptotic cell (Melanoma cell [11]) [%]	Ratio (HBL [12]) [%]
4790	34700	19.5	4790	CN(C)CCCN(C(=O)c1ccc2c(c1)sc1c(O)nc3ccccc3c12)c1ccccc1	670	3.16	10000	–	–	–	–	–	–	–	–	–	–	–	–	–
3800	6300	10	6600	CN(C)CCCNC(=O)c1ccc2c(c1)sc1c(O)nc3ccccc3c12	1000	6.6	4400	–	–	–	–	–	–	–	–	–	–	–	–	–
490	2800	2.63	1000	CN(C)CCCn1c(=O)c2sc3cc(C(=O)Nc4ccccc4)ccc3c2c2ccccc21	10	1.77	2300	790	190	29	87	28	87	81	90	62	95	35	9	98
